Measurements from different studies.
Compare with care: the assays were run in different laboratories.
Target: Ephrin type-A receptor 1 (EPHA1, Homo sapiens, UniProt P21709)
Sequence (P21709 26-976, as in one of the studies): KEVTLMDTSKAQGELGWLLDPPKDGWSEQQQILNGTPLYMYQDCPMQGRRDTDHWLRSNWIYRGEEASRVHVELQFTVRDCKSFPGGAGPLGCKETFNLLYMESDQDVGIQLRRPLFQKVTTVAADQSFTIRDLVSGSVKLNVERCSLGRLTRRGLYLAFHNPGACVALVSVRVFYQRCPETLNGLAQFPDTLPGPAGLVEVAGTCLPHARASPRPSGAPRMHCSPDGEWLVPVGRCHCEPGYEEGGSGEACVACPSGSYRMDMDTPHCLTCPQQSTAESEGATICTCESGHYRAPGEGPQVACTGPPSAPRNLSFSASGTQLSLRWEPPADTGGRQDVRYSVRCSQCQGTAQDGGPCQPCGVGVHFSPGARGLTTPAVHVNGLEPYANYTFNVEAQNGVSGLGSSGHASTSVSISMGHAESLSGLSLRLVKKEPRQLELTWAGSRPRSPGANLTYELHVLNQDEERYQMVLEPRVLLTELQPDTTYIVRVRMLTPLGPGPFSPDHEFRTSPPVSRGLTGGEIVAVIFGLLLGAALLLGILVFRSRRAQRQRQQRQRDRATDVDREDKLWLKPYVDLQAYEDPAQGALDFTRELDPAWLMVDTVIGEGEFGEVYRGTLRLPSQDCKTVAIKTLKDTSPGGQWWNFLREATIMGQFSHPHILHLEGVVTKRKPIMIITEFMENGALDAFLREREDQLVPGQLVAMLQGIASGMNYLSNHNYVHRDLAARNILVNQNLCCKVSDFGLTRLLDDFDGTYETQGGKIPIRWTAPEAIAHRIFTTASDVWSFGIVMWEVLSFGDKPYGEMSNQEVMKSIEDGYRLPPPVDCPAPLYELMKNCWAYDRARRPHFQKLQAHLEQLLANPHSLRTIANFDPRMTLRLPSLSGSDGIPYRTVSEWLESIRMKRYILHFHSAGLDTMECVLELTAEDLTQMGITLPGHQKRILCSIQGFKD

Structure (SMILES) | read-out | method | tested at | remaining binding
O=C(Nc1c[nH]nc1C(=O)NC1CCNCC1)c1cc(F)cc(F)c1 | binding | competition with immobilised ligand | 1 µM | 100%
CSc1cccnc1N1CCN(Cc2nc3ccccc3[nH]2)CC1 | cell-free assay | competition with immobilised ligand | 1 µM | 100%
N[C@H]1CCN(c2nccc(-c3cnn4ncccc34)n2)C1 | binding | – | 1 µM | 100%
Cc1nccc(COC(=O)N2C[C@@H]3[C@@H](CNC(=O)c4ccc5[nH]nnc5c4)[C@@H]3C2)n1 | cell-free assay | competition with immobilised ligand | 1 µM | 100%
CN(CCCC(F)(F)F)c1nccc(-c2cnn3ncccc23)n1 | binding | – | 1 µM | 76%
CCC(=O)N[C@H]1CC[C@@H](C(=O)N(C)c2ccc(-c3nc4ccccc4o3)cc2)C1 | cell-free assay | competition with immobilised ligand | 1 µM | 100%
O=C(c1ccc(Nc2ncc(Cl)c(-c3ccc(Cl)s3)n2)cc1)N1CCC(N2CCCC2)CC1 | binding | competition with immobilised ligand | 1 µM | 32%
C[C@@H]1CCN(c2nccc(-c3cnn4ncccc34)n2)C1 | binding | – | 1 µM | 100%
C=CC(=O)N1CCC(C(=O)NCC(=O)N2CCN(c3nc(-c4cnc(N)nc4C(F)F)nc(N4CCOCC4)n3)CC2)CC1 | binding | competition with immobilised ligand | 1 µM | 100%
CN(C)c1nccc(-c2cnc3ncccn23)n1 | binding | – | 1 µM | 93%
CCN1CCN(Cc2ccc(C(=O)Nc3ccc(C)c(Oc4ccc5c(c4)CC(=O)N5)c3)cc2C(F)(F)F)CC1 | binding | competition with immobilised ligand | 1 µM | 77%
CC(=O)N1CCC(c2ccc(C(=O)NC(=N)N)cc2C(F)(F)F)CC1 | cell-free assay | competition with immobilised ligand | 1 µM | 100%
COc1cnc(Nc2cccc(S(N)(=O)=O)c2)nc1N1CCN(c2ccccc2)C(=O)C1 | binding | competition with immobilised ligand | 1 µM | 90%
CCS(=O)(=O)c1cc2cc(C[C@@](O)(CC(C)(C)c3ccc(F)cc3C(N)=O)C(F)(F)F)[nH]c2cn1 | cell-free assay | competition with immobilised ligand | 1 µM | 99%
Cc1cnc(Nc2ccc(C(=O)N3CCC(N4CCCC4)CC3)cc2)nc1-c1cc2ccccc2s1 | binding | competition with immobilised ligand | 1 µM | 3.9%
c1cncc(-c2cccc(Nc3nccc(NC4CCCCC4)n3)c2)c1 | binding | competition with immobilised ligand | 10 µM | 51%
CC1CCCN1c1nccc(-c2cnn3ncccc23)n1 (stereo not drawn) | binding | – | 1 µM | 96%
O=C(c1ccc(Nc2ncc(Cl)c(-c3cc4ccccc4s3)n2)cc1)N1CCC(N2CCCC2)CC1 | binding | competition with immobilised ligand | 1 µM | 16%
CN(C)c1nccc(-c2cnn3ncccc23)n1 | binding | – | 1 µM | 46%
CC(=O)N1CCC(c2ccc(C(=O)NC3=NCCN3)cc2C(F)(F)F)CC1 | cell-free assay | competition with immobilised ligand | 1 µM | 88%
COc1ncc2cc3ccccc3nc2c1C#N | cell-free assay | competition with immobilised ligand | 5 µM | 95%
